Bioassay records: PubChem, several laboratories
Sampled rows, rich in hits. Any-hit rate of the full collection: about 2.2%.
RORa activator – RORA (human) activation; P35398; CHO-K1 Gal4-RORA LBD luciferase reporter, luminescence; percent increase over mock-subtracted basal signal; activation, % at 10 µM; actives 1.5% (n = 65,000);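 active = activation above the mean of all tested compounds plus 3 SD, cut at about 49% in these data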;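 also: 0% = DMSO-treated RORA cells and 100% = added signal equal to DMSO minus mock-transfected cells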
MT1-MMP txn act – activates MT1-MMP transcription; HT1080 MT1-MMP promoter luciferase reporter, luminescence, overnight; stronger effect = higher value; activation factor at 10 µM; actives 0.16% (n = 86,000); AID 750;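 active = activation factor of at least 2 for MT1-MMP transcription at 10 µM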
Calb biofilm kill – kills Candida albicans biofilms; AID 834; C. albicans biofilm + clotrimazole, Alamar Blue; inhibition, % at 6 µM; actives 0.14% (n = 85,000);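 active = inhibition above 20%; inactive = inhibition below 20%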;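 also: preformed 24 hr biofilms exposed to compound for 48 hr; 0% = biofilm without compound and 100% = blank killed by clotrimazole plus chlorhexidine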
SF-1 act – activates the human nuclear receptor SF-1; Q13285; CHO-K1 Gal4-SF-1 LBD luciferase reporter; % increase over DMSO SF-1-specific signal; activation, % at 10 µM; actives 1.9% (n = 65,000); AID 522;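 active = activation above the mean activation of all tested compounds plus 3 SD, cut at about 50% in these data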
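Assay system: CHO-K1 cells co-transfected with Gal4 DBD–human SF-1 LBD, 5xGal4 luciferase reporter; doses: 10 µM only; incubation: 20 h compound exposure at 37 °C after 1 h cell settling; signal: luciferase light emission; evaluation: percent activation versus DMSO; repeats: one test per compound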
Mac1 fbg enh – CD11b/CD18-fibrinogen binding enhancement. P05107+P11215. AID 1499. K562 CD11b/CD18 adhesion to fibrinogen, ATPlite luminescence. activation, % at 10 µM. actives 0.07% (n = 93,000);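 active = 10 µM primary screen giving 50% or more activity, confirmed by 40% or more on retest at that dose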
Target sequence (P05107 whole entry, looked up, other chains not shown): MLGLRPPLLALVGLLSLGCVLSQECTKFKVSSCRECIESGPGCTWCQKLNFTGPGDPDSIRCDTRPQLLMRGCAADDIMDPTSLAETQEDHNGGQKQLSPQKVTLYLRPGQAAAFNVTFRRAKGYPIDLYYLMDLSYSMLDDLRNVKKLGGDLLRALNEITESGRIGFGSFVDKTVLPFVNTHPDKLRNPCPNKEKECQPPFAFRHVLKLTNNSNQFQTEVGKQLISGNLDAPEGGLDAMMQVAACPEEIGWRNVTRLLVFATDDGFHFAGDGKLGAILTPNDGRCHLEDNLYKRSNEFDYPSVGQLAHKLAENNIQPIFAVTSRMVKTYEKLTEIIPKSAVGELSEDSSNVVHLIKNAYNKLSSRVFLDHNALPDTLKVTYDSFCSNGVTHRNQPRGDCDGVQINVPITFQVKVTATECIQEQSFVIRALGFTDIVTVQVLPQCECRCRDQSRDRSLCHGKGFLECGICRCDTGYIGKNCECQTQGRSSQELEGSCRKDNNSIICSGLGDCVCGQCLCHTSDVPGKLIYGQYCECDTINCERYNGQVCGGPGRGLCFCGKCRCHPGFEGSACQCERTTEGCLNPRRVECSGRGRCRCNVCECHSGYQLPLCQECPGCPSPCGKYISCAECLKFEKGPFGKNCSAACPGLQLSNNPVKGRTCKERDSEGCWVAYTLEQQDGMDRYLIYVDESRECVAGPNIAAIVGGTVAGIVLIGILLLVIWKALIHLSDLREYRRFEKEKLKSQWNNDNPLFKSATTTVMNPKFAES
CD11b adhes inh – inhibitors of human CD11b/CD18 binding to fibrinogen | P05107+P11215 | K562 CD11b/CD18 adhesion to fibrinogen, ATPlite luminescence; Mn2+ added to activate the integrin | inhibition, % at 10 µM | actives 0.54% (n = 93,000);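 active = primary inhibition of 50% or more at 10 µM, then 40% or more on retest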
Numbers without * were called inactive; ! = not confirmed by another sample.

Screening COc1ccc(C(=O)Nc2ccc(C)cn2)c(OC)c1 returned RORa activator -78, MT1-MMP txn act 0, Calb biofilm kill -2, SF-1 act -82, Mac1 fbg enh -8 and CD11b adhes inh 76*.
Screening O=C(CSc1ccccc1)Nc1ccc(-c2nc3ccccc3[nH]2)cc1 returned Mac1 fbg enh 6 and CD11b adhes inh 0.
For COc1cc(/C=C(\C#N)c2ccccn2)ccc1OCc1ccc(Cl)cc1 the results were Mac1 fbg enh 14 and CD11b adhes inh 0.
Screening COC(=O)c1ccc(C(NC(=O)OCc2ccccc2)/C(C)=C/[C@@H](C)C(=O)NCc2nc3ccccc3s2)cc1 (stereo not given in full) returned MT1-MMP txn act 1.1.
Screening C=CCSc1n[nH]c(-c2ccc(OC)cc2)n1 returned RORa activator 63*, MT1-MMP txn act 1.4, Calb biofilm kill 3, SF-1 act 68*, Mac1 fbg enh -2 and CD11b adhes inh -23.
`COc1cc(CC(=O)NNC(=O)c2cc(C)oc2C)cc(OC)c1OC` gave Mac1 fbg enh -3 and CD11b adhes inh -6.
Screening CCn1c(SCC(=O)Nc2ccc(C(C)=O)cc2)nc2ccccc21 returned RORa activator 62*, MT1-MMP txn act 1.4, Calb biofilm kill 7, SF-1 act 65*, Mac1 fbg enh -1 and CD11b adhes inh -2.
Screening COc1ccc(-c2nnc3c4ccccc4c(C)nn23)cc1 returned MT1-MMP txn act 2*, Calb biofilm kill 4, Mac1 fbg enh -4 and CD11b adhes inh -2.
O=C1CC(Nc2ccc(N3CCOCC3)cc2)C(=O)N1c1ccccc1 (stereo not given) was read as MT1-MMP txn act 1.3, Calb biofilm kill 5, Mac1 fbg enh -6 and CD11b adhes inh -5.
`Fc1cccc2sc(N3CCOCC3)nc12` gave RORa activator 3, MT1-MMP txn act 1.4, Calb biofilm kill 8 and SF-1 act 40.
Screening c1ccc(CSc2ncccn2)cc1 returned RORa activator -1, MT1-MMP txn act 1.3, Calb biofilm kill 4, SF-1 act 22, Mac1 fbg enh 0 and CD11b adhes inh -1.
Screening COC(=O)c1sc(NC(=O)c2oc3ccccc3c2C)nc1C returned RORa activator 61*, MT1-MMP txn act 2.3*, Calb biofilm kill 2, SF-1 act 58*, Mac1 fbg enh 0 and CD11b adhes inh 0.
`O=C(c1ccc2c(c1)OCCCO2)c1cccs1` gave RORa activator 22, MT1-MMP txn act 1.4, Calb biofilm kill 6, SF-1 act 54*, Mac1 fbg enh 1 and CD11b adhes inh -2.
For CCOC(=O)N1CCN(C(=O)CSc2nnc(-c3ccc(C)c(C)c3)o2)CC1 the results were RORa activator 20, MT1-MMP txn act 1, Calb biofilm kill 2, SF-1 act 5, Mac1 fbg enh -5 and CD11b adhes inh -7.
O=C(Nc1ccc(F)c(Cl)c1)c1ccc2c(=O)n3c(nc2c1)CCCCC3 was read as RORa activator 30, MT1-MMP txn act 1.5, Calb biofilm kill 8, SF-1 act 74*, Mac1 fbg enh -4 and CD11b adhes inh -21.
`O=C(Nc1cccc(Cl)c1)c1ccc2c(=O)n3c(nc2c1)CCCCC3` gave RORa activator 24, MT1-MMP txn act 0.7, Calb biofilm kill -2, SF-1 act 59*, Mac1 fbg enh -4 and CD11b adhes inh 12.
For Cc1ccc(O)c(-c2cc(C(F)(F)C(F)F)nc(-c3ccccc3)n2)c1 the results were RORa activator 19, MT1-MMP txn act 1, Calb biofilm kill -1 and SF-1 act 3.
Screening N=c1c2c(-c3ccccc3)c(-c3ccccc3)n(Cc3ccco3)c2ncn1Cc1ccccc1 returned MT1-MMP txn act 1.1, Calb biofilm kill 43*, Mac1 fbg enh 2 and CD11b adhes inh 37.
FC(F)(F)c1cnc(NNC(=S)Nc2ccccc2Cl)c(Cl)c1 was read as Mac1 fbg enh -10 and CD11b adhes inh 100*.
N#CC1=C(N)Oc2c(O)cc3ccccc3c2C1c1ccsc1 (stereo not given) was read as Mac1 fbg enh -3 and CD11b adhes inh 70*.
O=C(NCC1CCCO1)c1ccc2nc(N3CCCCC3)sc2c1 (stereo not given) was read as RORa activator 59*, MT1-MMP txn act 1.5, Calb biofilm kill 8, SF-1 act 54*, Mac1 fbg enh -3 and CD11b adhes inh 1.
CC(=O)C(C)Oc1ccc2c3c(c(=O)oc2c1)CCCC3 (stereo not given) was read as RORa activator 28, MT1-MMP txn act 1.4, Calb biofilm kill 3, SF-1 act 5, Mac1 fbg enh 0 and CD11b adhes inh -10.
O=C(Cn1c(=O)[nH]c2ccsc2c1=O)NC1CCCCCC1 was read as RORa activator -8, MT1-MMP txn act 1, Calb biofilm kill 9 and SF-1 act 8.
Screening CC(C)(C)n1ncc2c(=O)n(CC(=O)NCc3ccccc3Cl)cnc21 returned RORa activator 8, MT1-MMP txn act 0.8, SF-1 act 74*, Mac1 fbg enh 0 and CD11b adhes inh -17.
CCCOC(=O)Nc1nc2ccccc2o1 was read as RORa activator 34, MT1-MMP txn act 1.5, Calb biofilm kill 7, SF-1 act 58*, Mac1 fbg enh -2 and CD11b adhes inh -4.
C/C(=C\C(=O)c1ccc(Br)cc1)NCc1ccccc1 was read as MT1-MMP txn act 1.2, Calb biofilm kill 5, Mac1 fbg enh 0 and CD11b adhes inh -15.
`CN(C)/C=C1\C(=O)c2ccc(N(C)C)nc2CC1c1ccccc1` (stereo not given) gave RORa activator 7, MT1-MMP txn act 0.9, Calb biofilm kill 3 and SF-1 act -6.
`O=C(NCCc1ccccc1)/C(=N\O)c1ccccc1` gave RORa activator 14, MT1-MMP txn act 1.8, Calb biofilm kill 8, SF-1 act 64*, Mac1 fbg enh -6 and CD11b adhes inh -8.
For CCC1=C2CC[C@H]3C(=O)N(CC)C(=O)[C@H]3[C@H]2[C@@]2(C)C(=NCCc3c[nH]c4ccccc34)OC(=O)N2C1=O the results were MT1-MMP txn act 1.2.
Screening COC(=O)[C@@]1(Cc2ccc(OC)cc2)[C@H]2c3cc(C(=O)N4CCCC4)n(Cc4ccsc4Br)c3C[C@H]2CN1C(=O)c1ccccc1 returned MT1-MMP txn act 1.1.
O=C(OCc1nc2ccccc2s1)c1cccs1 was read as RORa activator 53*, MT1-MMP txn act 1.5, Calb biofilm kill 9, SF-1 act 50*, Mac1 fbg enh -2 and CD11b adhes inh 5.
CNC(=O)[C@]1(C)C[C@H]1[C@H](NC(=O)[C@]1(C)C[C@H]1[C@H](NC(=O)OCc1ccccc1)c1ccccc1)c1ccccc1 was read as MT1-MMP txn act 1.1.
For O=C(Cn1ncc2c(=O)oc3ccccc3c21)N1CCc2ccccc2C1 the results were RORa activator -9, MT1-MMP txn act 1.1, Calb biofilm kill 22* and SF-1 act 6.
For O=C(OCn1nnc2ccccc2c1=O)C1=COCCO1 the results were RORa activator -10, MT1-MMP txn act 1.1, Calb biofilm kill 3, SF-1 act -12, Mac1 fbg enh -2 and CD11b adhes inh 6.
